For one compound, Drug metabolism results are on record in ChEMBL document CHEMBL3286381 (J Med Chem, 2014).

Common to all, as to type: ADME, cell-based
Holding throughout (conditions): cos-7, 1 h

Data set [1] concerns the target T1, Ectonucleoside triphosphate diphosphohydrolase 1 (Homo sapiens, UniProt P49961).
T1 sequence (P49961 whole entry): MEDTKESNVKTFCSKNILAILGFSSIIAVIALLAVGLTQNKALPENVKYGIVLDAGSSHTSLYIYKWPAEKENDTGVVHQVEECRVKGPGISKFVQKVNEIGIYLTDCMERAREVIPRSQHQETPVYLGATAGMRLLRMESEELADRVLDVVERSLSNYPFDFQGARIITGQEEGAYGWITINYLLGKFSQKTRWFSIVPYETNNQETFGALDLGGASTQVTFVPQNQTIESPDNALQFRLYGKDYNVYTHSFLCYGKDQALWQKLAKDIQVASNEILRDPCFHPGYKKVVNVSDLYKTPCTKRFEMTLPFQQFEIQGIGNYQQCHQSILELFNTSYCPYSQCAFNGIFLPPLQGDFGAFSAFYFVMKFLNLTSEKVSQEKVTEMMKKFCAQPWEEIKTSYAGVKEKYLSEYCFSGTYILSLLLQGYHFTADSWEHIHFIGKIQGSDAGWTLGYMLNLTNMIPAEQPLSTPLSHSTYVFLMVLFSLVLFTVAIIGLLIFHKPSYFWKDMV
Put plainly: Drug metabolism assessed as human NTPDase-1-mediated compound hydrolysis expressed in African green monkey COS7 cells at 100 uM after 1 hr by HPLC analysis. Summed up: (§1)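 Protein extracts are from COS-7 cells transiently transfected with human NTPDase1, 2, 3 or 8. The incubation uses Tris–Ringer buffer pH 7.3 at 37 °C with 3 min extract preincubation. Analogue is added alone at 100 μM final. […] Three experiments in triplicate.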

The target in data set [2] is T2, Ectonucleoside triphosphate diphosphohydrolase 2 (Homo sapiens, UniProt Q9Y5L3).
T2 sequence (Q9Y5L3 whole entry): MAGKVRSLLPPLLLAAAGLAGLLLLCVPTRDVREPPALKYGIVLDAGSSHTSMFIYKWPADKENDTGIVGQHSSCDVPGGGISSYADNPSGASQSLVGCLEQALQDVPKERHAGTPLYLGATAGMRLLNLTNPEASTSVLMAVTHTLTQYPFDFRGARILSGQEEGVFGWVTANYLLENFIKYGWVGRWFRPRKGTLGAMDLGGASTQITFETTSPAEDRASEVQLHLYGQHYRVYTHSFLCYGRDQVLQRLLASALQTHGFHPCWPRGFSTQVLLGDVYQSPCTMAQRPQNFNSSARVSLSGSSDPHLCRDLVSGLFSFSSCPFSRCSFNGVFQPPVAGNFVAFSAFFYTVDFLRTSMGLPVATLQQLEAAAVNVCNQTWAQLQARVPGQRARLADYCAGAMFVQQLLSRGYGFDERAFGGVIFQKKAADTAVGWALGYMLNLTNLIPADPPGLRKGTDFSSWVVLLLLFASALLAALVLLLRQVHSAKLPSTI
The data set is described as follows: Drug metabolism assessed as human NTPDase-2-mediated compound hydrolysis expressed in African green monkey COS7 cells at 100 uM after 1 hr by HPLC analysis. Summed up:
as §1

The target of data set [3] is T3, Ectonucleotide pyrophosphatase/phosphodiesterase family member 1 (Homo sapiens, UniProt P22413).
T3 sequence (P22413 whole entry): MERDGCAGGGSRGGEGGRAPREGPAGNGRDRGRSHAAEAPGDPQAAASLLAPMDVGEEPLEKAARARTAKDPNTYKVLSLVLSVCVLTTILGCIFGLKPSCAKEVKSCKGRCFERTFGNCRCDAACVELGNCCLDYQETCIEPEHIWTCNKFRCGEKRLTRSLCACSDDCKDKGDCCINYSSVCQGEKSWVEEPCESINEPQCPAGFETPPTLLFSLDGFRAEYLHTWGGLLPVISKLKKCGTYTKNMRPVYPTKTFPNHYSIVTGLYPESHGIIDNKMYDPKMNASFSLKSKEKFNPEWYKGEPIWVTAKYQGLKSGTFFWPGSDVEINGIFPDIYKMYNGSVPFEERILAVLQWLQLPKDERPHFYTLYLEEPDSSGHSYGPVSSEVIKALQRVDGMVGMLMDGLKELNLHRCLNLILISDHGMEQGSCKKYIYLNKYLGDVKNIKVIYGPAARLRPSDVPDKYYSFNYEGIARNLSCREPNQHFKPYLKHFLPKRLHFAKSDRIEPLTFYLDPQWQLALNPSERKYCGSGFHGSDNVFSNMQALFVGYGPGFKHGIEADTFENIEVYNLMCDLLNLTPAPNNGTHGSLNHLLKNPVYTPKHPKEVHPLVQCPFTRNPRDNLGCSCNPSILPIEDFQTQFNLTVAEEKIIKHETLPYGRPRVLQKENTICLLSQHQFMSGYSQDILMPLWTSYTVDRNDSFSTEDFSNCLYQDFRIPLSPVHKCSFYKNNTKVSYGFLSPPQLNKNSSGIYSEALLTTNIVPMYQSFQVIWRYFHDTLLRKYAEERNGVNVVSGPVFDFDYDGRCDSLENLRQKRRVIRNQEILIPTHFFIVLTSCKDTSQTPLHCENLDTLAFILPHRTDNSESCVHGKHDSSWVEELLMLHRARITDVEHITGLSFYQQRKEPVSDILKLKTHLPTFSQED
The data set is described as follows: Drug metabolism assessed as human NPP1-mediated compound hydrolysis expressed in African green monkey COS7 cells at 100 uM after 1 hr by HPLC analysis.

Data set [4] has as its target T4, Ectonucleotide pyrophosphatase/phosphodiesterase family member 3 (Homo sapiens, UniProt O14638).
T4 sequence (O14638 whole entry): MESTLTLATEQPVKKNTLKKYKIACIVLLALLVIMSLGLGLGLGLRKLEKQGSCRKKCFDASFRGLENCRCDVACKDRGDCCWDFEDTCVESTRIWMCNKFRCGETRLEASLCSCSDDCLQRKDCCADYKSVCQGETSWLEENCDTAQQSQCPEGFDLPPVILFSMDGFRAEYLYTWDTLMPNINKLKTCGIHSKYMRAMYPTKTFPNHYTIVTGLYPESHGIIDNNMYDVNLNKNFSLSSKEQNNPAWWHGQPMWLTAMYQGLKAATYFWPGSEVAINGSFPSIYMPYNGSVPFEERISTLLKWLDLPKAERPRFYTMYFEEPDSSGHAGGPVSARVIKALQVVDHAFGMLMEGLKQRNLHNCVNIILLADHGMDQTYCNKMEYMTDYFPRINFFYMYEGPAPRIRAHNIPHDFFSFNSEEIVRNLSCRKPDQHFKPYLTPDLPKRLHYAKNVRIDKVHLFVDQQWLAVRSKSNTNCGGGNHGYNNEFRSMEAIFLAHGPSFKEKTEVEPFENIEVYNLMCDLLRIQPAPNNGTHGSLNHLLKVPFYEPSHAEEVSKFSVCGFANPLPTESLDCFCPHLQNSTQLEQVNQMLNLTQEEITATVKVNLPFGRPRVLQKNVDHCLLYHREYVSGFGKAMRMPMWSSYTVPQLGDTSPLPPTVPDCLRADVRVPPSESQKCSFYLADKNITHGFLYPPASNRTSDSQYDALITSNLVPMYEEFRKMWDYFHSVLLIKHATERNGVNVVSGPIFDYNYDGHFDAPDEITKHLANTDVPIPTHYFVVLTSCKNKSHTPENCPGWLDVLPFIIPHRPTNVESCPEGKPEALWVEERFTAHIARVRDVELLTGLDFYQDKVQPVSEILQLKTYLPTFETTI
Put plainly: Drug metabolism assessed as human NPP3-mediated compound hydrolysis expressed in African green monkey COS7 cells at 100 uM after 1 hr by HPLC analysis.

The target in data set [5] is T5, Ectonucleoside triphosphate diphosphohydrolase 3 (Homo sapiens, UniProt O75355).
T5 sequence (O75355 whole entry): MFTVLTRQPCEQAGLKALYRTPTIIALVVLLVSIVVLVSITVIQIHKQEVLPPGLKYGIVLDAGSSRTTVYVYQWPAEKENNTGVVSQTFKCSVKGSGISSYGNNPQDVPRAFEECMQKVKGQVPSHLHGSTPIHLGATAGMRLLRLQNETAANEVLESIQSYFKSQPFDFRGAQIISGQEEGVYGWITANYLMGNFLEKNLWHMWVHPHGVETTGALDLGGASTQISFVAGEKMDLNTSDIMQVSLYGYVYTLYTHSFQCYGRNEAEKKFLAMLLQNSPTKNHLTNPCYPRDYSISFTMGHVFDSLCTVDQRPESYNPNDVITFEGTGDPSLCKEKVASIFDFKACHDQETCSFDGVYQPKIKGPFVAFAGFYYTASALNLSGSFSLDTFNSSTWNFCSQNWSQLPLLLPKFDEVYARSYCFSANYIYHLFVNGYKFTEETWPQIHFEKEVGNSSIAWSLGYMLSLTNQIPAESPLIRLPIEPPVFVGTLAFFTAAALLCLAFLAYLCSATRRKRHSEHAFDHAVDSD
Put plainly: Drug metabolism assessed as human NTPDase-3-mediated compound hydrolysis expressed in African green monkey COS7 cells at 100 uM after 1 hr by HPLC analysis. In a few lines:
as §1

As for `Nc1ncnc2c1ncn2[C@@H]1O[C@H](COP(=O)(O)OP(=O)(O)OP(=O)(O)O)[C@@H](O)[C@H]1O` [ADENOSINE TRIPHOSPHATE], the Drug metabolism in data set [1] was found to be 807 nmol/min/mg; in data set [2], 1051 nmol/min/mg; in data set [3], 67 nmol/min/mg; in data set [4], 54 nmol/min/mg; in data set [5] it was 240 nmol/min/mg.
